Bioassay records (PubChem BioAssay)
Compounds with a hit are over-represented: about 2.4% of the library has one in this group of screens.
Env fusion inh – HIV envelope-mediated fusion inhibition. HeLa-JRFL Env/CEM21 cell fusion, luciferase. inhibition, % at 12.3 µM. actives 1.1% (n = 360,000). AID 651610;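 active = mean replicate inhibition score of at least 50 and every replicate individually at or above 50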;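 note: 0% = plate neutral controls and 100% = maraviroc near 300 nM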
INS-1E GSIS act – GLuc luminescence reporter in INS-1E cells, primary screen for activators of glucose-dependent secretion of insulin. activation, % at 16.6 µM. INS-1E GLuc reporter insulin secretion, 2-3 h. actives 0.61% (n = 370,000);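 active = lowest replicate activation of at least 40%, so every replicate reaches that level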;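 note: 0% = median of neutral control wells and 100% = median of IBMX positive control wells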
Cneo AK release – Cryptococcus neoformans lysis via adenylate kinase release. C. neoformans lysis, adenylate kinase release luminescence, 4 h; normalised: neutral wells 0, clomiphene wells 100. lysis activity, % at 15 µM. actives 0.2% (n = 360,000). AID 651654;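 active = mean lysis activity across replicates of at least 80%, whatever share of replicates individually reach that level; inactive = mean lysis activity below 80%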
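Test system: log-phase Cryptococcus neoformans yeast cells. Input: 5 × 10^6 yeast cells/mL. Medium: fresh YPD growth medium. Doses: single dose. Incubation: static 4 h at 37 °C with compound, 1 h detection. Measured by: luminescent adenylate kinase detection reagent. Read-out: signal increase indicating cell lysis. Benchmarks: Clomiphene.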
Rtt109 HAT inh – C. albicans Rtt109 histone acetyltransferase inhibition; Q5AAJ8; purified Rtt109/Vps75, ThioGlo CoA-SH fluorescence, 4 h; inhibition, % at 34.9 µM; actives 0.16% (n = 330,000); AID 540336;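 active = inhibition of at least 50% in every replicate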
miR122 inh – inhibitors of miR-122 in Huh7 cells. Huh7 miR-122 Renilla luciferase sensor, 48 h; neutral wells = 0, positive control = 100. activation (reporter increase), % at 12.5 µM. actives 0.3% (n = 340,000);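 active = mean replicate activation score at least 90 and every replicate individually at or above 90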;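 note: higher luciferase means less miR-122 activity so hits act as miR-122 inhibitors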
dFosB activator – mouse delta FosB homodimer activation. P13346. purified delta FosB, TAMRA-CDK5 oligo fluorescence polarization; percent of positive-control signal above neutral wells. activation, % at 25 µM. actives 0.99% (n = 340,000). AID 493131;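 active = mean activation above about 17%, with every replicate also reaching it, limit read from the data, passing the limit was not always enough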
Target sequence (P13346 whole entry, looked up): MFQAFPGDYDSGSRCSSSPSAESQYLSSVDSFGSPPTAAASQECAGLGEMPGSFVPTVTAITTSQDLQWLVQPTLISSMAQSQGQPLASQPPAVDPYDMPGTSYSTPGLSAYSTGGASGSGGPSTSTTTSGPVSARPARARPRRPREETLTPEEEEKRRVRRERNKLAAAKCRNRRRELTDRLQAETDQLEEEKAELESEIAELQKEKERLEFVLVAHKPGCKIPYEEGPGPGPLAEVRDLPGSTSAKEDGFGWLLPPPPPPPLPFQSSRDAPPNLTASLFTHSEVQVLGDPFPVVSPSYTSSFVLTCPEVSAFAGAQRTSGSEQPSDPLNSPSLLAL
The depositor's hits bear a star; ? = inconclusive; . = no result given; + = active, no number; ! = not active in a repeat; [ ] = dose if it differs, or a comment.

SMILES	Env fusion inh	INS-1E GSIS act	Cneo AK release	Rtt109 HAT inh	miR122 inh	dFosB activator
Cc1cc2c(cc1C)CSC(c1c(O)ccc3ccccc13)SC2	15	185*	-12	7	1	2
CCn1c(SCC(=O)Nc2cccc(NC(C)=O)c2)nnc1-c1ccco1	12	3	-5	2	-5	-8
CCC(=O)N1CC(=O)N2[C@H](CO)[C@@H](c3ccc(C#CC(C)C)cc3)[C@H]2C1	.	-3	.	.	.	.
CC(=O)N1[C@@H]2CN(CC(F)(F)F)C[C@H]1C2c1ccc(Br)cc1 (some centres not stated)	.	-2	.	.	.	.
CCCCNS(=O)(=O)c1ccc2nc(-c3cccnc3)cc(C(=O)NC3CC3)c2c1	-1	16	1	4	53	-10
Cc1ccccc1S(=O)(=O)N1C[C@@H](O)COC[C@H]2O[C@H](CC(=O)NCCc3ccccc3)CC[C@@H]21	-4[16.7 µM]	13	-1	.	-6[16.7 µM]	.
CCN1/C(=C/c2ccc3cc(C)cc(C)c3[n+]2CC)Sc2cc(C)ccc21	24	-40	-3	82*	-1	-178
O=C(C[C@@H]1CC[C@@H]2[C@H](COC[C@H](O)CN2S(=O)(=O)c2cccc(Cl)c2)O1)Nc1ccccc1	.	-13	-5	.	0[16.7 µM]	.
CC(=O)Nc1nc(C)nc(-c2ccccc2OC(C)=O)n1	.	45*	3	-7	.	1
Cc1nc2ncnn2c(N2CCN(c3cccc(C(F)(F)F)c3)CC2)c1C	60*	.	3	-3	-20	-30
Cc1nc2ncccn2c1-c1csc(Nc2ccccc2)n1	6	.	.	14	.	-12
COc1ccc2c3c(n(C)c2c1)[C@@H](CO)NCC31CCN(S(=O)(=O)c2ccccc2)CC1	.	7	.	.	.	.
COc1cc(SC#N)ccc1N=Cc1c(C)[nH]n(-c2ccc(C)c(C)c2)c1=O	-29	.	4	56*	-1	-7
Cc1ccc(NC(=O)c2ccc(COc3ccc4c(c3)CCC4)cc2)c(C)c1	-136	111*	.	1	.	-3
O=C(OCc1cccc(Cl)c1)c1cc(S(=O)(=O)N2CCCCC2)ccc1N1CCOCC1	.	-42	2	2	-1	1
Cc1ccc(-c2ccc3c(c2)O[C@H](CN(C)CC2CC2)[C@H](C)CN([C@H](C)CO)S3(=O)=O)cc1	9[16.7 µM]	3	4	.	-3[16.7 µM]	.
CCOc1ccc(-n2c(=O)c3c(C)c(C)sc3n(CC(=O)NCc3ccco3)c2=O)cc1	.	2	.	1	-1	8
Nc1cc2c(cc1Br)[nH]c(=O)c1ccccc12	83*	.	.	0	13	-11
O=C(Nc1ccc(NC(=O)c2cccs2)cc1)c1ccc2c(c1)OCCO2	9	2	.	-5	-2	17*
COc1ccc(C(C(=O)NC2CCCC2)n2c(CSCCOc3ccccc3)nc3ccccc32)cc1 (configuration not stated)	78*	-20	.	.	.	.
C[C@@H]1CN([C@@H](C)CO)C(=O)c2cc(NC(=O)C3CCCCC3)ccc2O[C@@H](C)CCCCO[C@H]1CN(C)S(C)(=O)=O	5[16.7 µM]	1	.	.	0[16.7 µM]	.
O=C1C=C(N2CCOCC2)c2ccccc2C1=O	65*	-15	5	8	.	-3
Cc1ccc(-c2nc(NC(=O)CSc3cc(C)c4ccccc4n3)ns2)cc1	-14	-8	1	2	-4	0
Cc1ccccc1OCC(=O)Nc1ccccc1-c1ccccc1NC(=O)COc1ccccc1C	64*	-35	-7	14	-11	-9
Cc1cccc(NC(=O)c2nc[nH]c2C(=O)NCCCCNC(=O)c2[nH]cnc2C(=O)Nc2cccc(C)c2)c1	70*	-6	5	-8	-2	4
SMILES	Env fusion inh	INS-1E GSIS act	Cneo AK release	Rtt109 HAT inh	miR122 inh	dFosB activator
O=C(Nc1ccc(C(F)(F)F)cc1)N1[C@@H]2CNC[C@H]1C2c1ccc(/C=C/c2ccccc2)cc1 (some centres not stated)	.	+!	.	.	.	.
Cc1ccccc1OCC(=O)NNC(=O)Nc1ccccc1	-2	-3	.	5	.	1
CN1C(=O)c2cc(NC(=O)Cc3cccs3)ccc2OC[C@H]2O[C@@H](CC(=O)NCC3CC3)CC[C@H]21	14[16.7 µM]	1	-3	.	2[16.7 µM]	.
CC(C)(C)c1ccc(Cn2nnc3c(=O)[nH]c(C4CCCN(C(=O)Cc5cccs5)C4)nc32)cc1 (configuration not stated)	63*	-36	1	?	-2	1
CCN1CCN(Cc2ccc(NC(=O)c3ccc(C)c(NC(=O)c4c[nH]c5cc(C(F)(F)F)ccc5c4=O)c3)cc2C(F)(F)F)CC1	106*!	2	-3	-6	-33	-9
Cn1c(=O)c2c(nc(SCC(=O)NCc3ccc4c(c3)OCO4)n2Cc2ccc(Cl)cc2)n(C)c1=O	106*	.	.	0	.	-7
C=CCc1ccccc1OCC(O)CN1CCN(CCN2C(=O)c3cccc4cccc(c34)C2=O)CC1 (configuration not stated)	-22	.	8	20	-46	47*
COc1ccccc1C(CCNCc1ccc(N(C)C)cc1)c1ccc(OC(C)C)cc1 (configuration not stated)	55*	-34	16	0	.	6
CC(C)[C@H]1CCc2cnnn2COC[C@H](c2ccccc2)NC1=O	.	9	.	.	.	.
C[C@@H]1CN([C@H](C)CO)C(=O)c2c(c3ccccc3n2C)-c2ccccc2CO[C@@H]1CN(C)S(=O)(=O)c1ccc(F)cc1	.	-10	.	.	.	.
CC(C)NC(=O)Nc1ccc2c(c1)C(=O)N(C)C[C@@H](C)[C@@H](CN(C)C)O2	.	10	.	.	.	.
C=CCn1c(O)c(N=NC(=O)CNC(=O)c2ccco2)c2ccccc21	-9	42*	.	.	.	-8
Cc1nc2sc(C(c3ccco3)N3CCC(Cc4ccccc4)CC3)c(O)n2n1 (configuration not stated)	82*	16	0	0	5	-6
CC(=O)Nc1ccc(NC(=S)NC(=O)c2oc3ccccc3c2C)cc1	3	10	-1	7	0	7
CC(C)C[C@@]12C(=O)N(c3cccc(F)c3)C(=O)N1[C@H](c1ccc(Br)cc1)[C@@H]1C(=O)N(C(C)(C)C)C(=O)[C@@H]12	69*	-34	6	6	0	-1
